# Measurements from different studies.
# Each line is one published result; the experiments were not run side by side.
# Target: Serine/threonine-protein kinase VRK2 (VRK2, Homo sapiens, UniProt Q86Y07)
SMILES,test,setting,endpoint,result
CCN(CC)c1ccc(C2=NNC(=O)CC2C)cc1[N+](=O)[O-] (stereo not drawn),"enzyme activity, inhibitor",10 µM,remaining activity,95%
Cn1c2c(c3ccc(Cl)c(Cl)c31)C(C#N)C1(CCOCC1)NC2=O (stereo not drawn),"thermal stability, DSF",10 µM,ΔTm,0 °C
CCN(CC)CCNC(=O)c1c(C)[nH]c(/C=C2\C(=O)Nc3ccc(F)cc32)c1C,"enzyme activity, inhibitor",10 µM,inhibition,-10%
Cc1ccc(C(=O)Nc2ccc(CN3CCN(C)CC3)c(C(F)(F)F)c2)cc1C#Cc1cnc2cccnn12,"enzyme activity, inhibitor",23.5 nM,remaining activity,74%
CCC1(CC)NC(=O)c2c(c3ccc(Cl)c(Cl)c3n2C)C1C#N (stereo not drawn),"thermal stability, DSF",10 µM,ΔTm,0.1 °C
Cc1sc(C(=O)NC2COC2)cc1-n1cc(NC(=O)Nc2c(F)cccc2Cl)cn1,"enzyme activity, inhibitor",10 µM,remaining activity,102%
Cn1c2c(Cl)c(Cl)ccc2c2cc[nH]c(=O)c21,"thermal stability, DSF",10 µM,ΔTm,0 °C
CC(C)(C)c1nc(-c2cccc(NS(=O)(=O)c3c(F)cccc3F)c2F)c(-c2ccnc(N)n2)s1,"enzyme activity, inhibitor, radiometric",1 µM,remaining activity,103%
COc1cc(Cl)c(C(=O)N[C@@H](CN[C@H]2CC[C@@H](N)CC2)Cc2ccc(C#N)cc2)cc1-c1ccc(CN[C@H](C)c2ccc(C)cc2)o1,"enzyme activity, inhibitor",1 µM,remaining activity,91%
CNC(=O)c1cc(Oc2ccc(NC(=O)Nc3ccc(Cl)c(C(F)(F)F)c3)cc2)ccn1,"enzyme activity, inhibitor",10 µM,inhibition,-16%
C[C@H](NC(=O)c1cnc2n1[C@](C)(Cc1ccc(C#N)cc1)C(=O)N2c1cc(Cl)c(F)c(Cl)c1)C(=O)NC1(c2ccccn2)CC1,"cell-free assay, competition with immobilised ligand",1 µM,remaining binding,100%
Cn1c2c(c3ccc(Cl)c(Cl)c31)C(C#N)C(C)(C)NC2=O (stereo not drawn),"thermal stability, DSF",10 µM,ΔTm,0.8 °C
O=C(Nc1cnc(Oc2ccc(F)cc2)nc1)N1CCc2ncccc2[C@@H]1c1ccc(F)cc1,"cell-free assay, competition with immobilised ligand",1 µM,remaining binding,100%
Cc1ccc(Nc2nccc(N(C)c3ccc4c(C)n(C)nc4c3)n2)cc1S(N)(=O)=O,"enzyme activity, inhibitor",10 µM,inhibition,-18%
CS(=O)(=O)N1CCCC(NC(=O)[C@H](CCC2CCCCC2)NC(=O)c2ccc(CNC(=O)c3cnc4ccccn34)cc2)C1 (stereo partly drawn),"cell-free assay, competition with immobilised ligand",0.1 µM,remaining binding,76%
CN1CC(Oc2cnc(C#N)cc2-c2ccn3nc(NC(=O)C4CC4)cc3c2)C1,"enzyme activity, inhibitor",1 µM,inhibition,-9%
N#Cc1ccc(Nc2ccc3[nH]c(=O)[nH]c3c2)c(Cl)c1,"cell-free assay, competition with immobilised ligand",1 µM,remaining binding,100%
Cn1c2c(c3ccc(Cl)c(Cl)c31)C(C#N)C1(CCCC1)NC2=O (stereo not drawn),"thermal stability, DSF",10 µM,ΔTm,-0.2 °C
COc1ccc2c(O[C@@H]3C[C@H]4C(=O)N[C@]5(C(=O)O)CC5/C=C\CCCCC[C@H](NC(=O)OC5CCCC5)C(=O)N4C3)cc(-c3csc(NC(=O)C(C)C)n3)nc2c1C (stereo partly drawn),"cell-free assay, competition with immobilised ligand",1 µM,remaining binding,79%
CCCS(=O)(=O)Nc1ccc(F)c(C(=O)c2c[nH]c3ncc(-c4ccc(Cl)cc4)cc23)c1F,"enzyme activity, inhibitor",1 µM,inhibition,< 10%
CO[C@@H](C)c1c(Nc2ccc([C@H](N(C)C(=O)C3CCS(=O)(=O)CC3)C(F)(F)F)cc2)cnc2cc(Cl)nn12,"cell-free assay, competition with immobilised ligand",1 µM,remaining binding,100%
N#CC1c2c([nH]c3c(Cl)c(Cl)ccc23)C(=O)NC12CCCCC2 (racemic),"thermal stability, DSF",10 µM,ΔTm,-0.3 °C
CN(C)CC#Cc1ccc(OCCCc2sc(N3CCc4cccc(C(=O)Nc5nc6ccccc6s5)c4C3)nc2C(=O)O)c(F)c1,"cell-free assay, competition with immobilised ligand",1 µM,remaining binding,100%
Cc1cc(NC(=O)c2cccc3cc(-c4cccc5[nH]nc(N)c45)ccc23)ccc1F,"enzyme activity, inhibitor",0.1 µM,activity vs control,89%
